Measurements from ChEMBL document CHEMBL3769372, “Specific Inhibitors of HIV Capsid Assembly Binding to the C-Terminal Domain of the Capsid Protein: Evaluation of 2-Arylquinazolines as Potential Antiviral Compounds” (J Med Chem, 2016).
Residues, ends and D or L forms follow the SMILES beside them.

Assays:
[1] = target: T1, Structural capsid protein (Human immunodeficiency virus 1, UniProt Q76129); experiment: Binding affinity to recombinant N-terminal GST-tagged HIV1 NL4-3 capsid C-terminal domain (146 to 231 residues) incubated for 2 hrs by alphascreen assay
T1 sequence (Q76129 whole entry, the tested form may be a part): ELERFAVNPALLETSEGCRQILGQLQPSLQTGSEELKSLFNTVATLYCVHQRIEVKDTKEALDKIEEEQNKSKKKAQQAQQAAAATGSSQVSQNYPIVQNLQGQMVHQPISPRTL
Procedure, shortened: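 AlphaScreen competition: GST-fused CA (60 nM) on glutathione acceptor beads and biotinylated peptide (30 nM) on streptavidin donor beads, beads 10 µg/ml. Buffer was PBS, 0.05% Tween 20, 2 mM DTT. Compounds were titrated 0.2–200 µM and incubated 2 h at RT, with emission read at 520–620 nm. Inhibition was normalized to DMSO-only (max) and buffer (min) controls.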

[2] = tested on: Human immunodeficiency virus 1; experiment: Antiviral activity against HIV1 NL4-3 infected in human TZM-bl cells assessed as inhibition of viral replication administered 6 hrs postinfection measured 48 hrs by luciferase reporter gene assay; format: functional, organism-based; details: Human immunodeficiency virus 1, NL4-3, TZM-bl
Procedure, shortened: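 TZM-bl cells infected with NL4-3 stock (from MT-4 co-culture) at MOI 1; at 6 h p.i. medium replaced with DMEM containing compound, refreshed at 30 h p.i.; supernatants collected at 52 h p.i. and titrated on fresh TZM-bl cells; infection read by luciferase at 48 h p.i.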

[3] = Cytotoxicity against human TZM-bl cells assessed as cell viability at 10 uM after 48 hrs by MTS assay relative to control; format: cell-based; details: read-out: Activity
Procedure, shortened: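 TZM-bl cells (DMEM, 10% FBS, 10 mM HEPES) incubated with compound at 37 °C, 5% CO2 for 48 h in parallel with the infectivity assay; viability by MTS read-out. Tested in triplicate at 10 µM final, with titration 0.625–20 µM; values normalized to DMSO-only treated cells.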

[4] = target: T1, Structural capsid protein; experiment: Binding affinity to HIV1 NL4-3 dimeric capsid C-terminal domain (146 to 231 residues) by isothermal titration calorimetry
Procedure, shortened: (§1)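 VP-ITC at 25 °C in 30 mM MES pH 6.0 with 10% glycerol, 2 mM 2-mercaptoethanol and 2% DMSO; protein concentrations by HPLC amino acid analysis. Ligand concentration was estimated by UV spectra after centrifugation to remove precipitate. 9 µl aliquots of 31 µM ligand went into 3.9 µM CA dimer or 3.1 µM CA CTD dimer to saturation. Ligand-into-buffer heat was subtracted.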

[5] = Binding affinity to recombinant HIV1 NL4-3 capsid N183A mutant by isothermal titration calorimetry; parameters: species or system Human immunodeficiency virus 1
Procedure, shortened: (§2)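 Point mutants made by PCR, expressed solubly in E. coli BL21(DE3)RIL, enriched by ammonium sulphate fractionation (20–50%), then MonoS cation exchange (pH 5.5) and Superdex75 gel filtration. Binding by ITC at 25 °C in 30 mM MES pH 6.0, 10% glycerol, 2 mM 2-mercaptoethanol, 2% DMSO. 320–350 µM peptide ligand was injected in 2 µl steps into 23–33 µM protein, with a buffer-only control.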

[6] = target: T1, Structural capsid protein; experiment: Binding affinity to full length HIV1 NL4-3 capsid (1 to 231 residues) by isothermal titration calorimetry
Procedure, shortened: (§3)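 ITC at 25 °C (Auto-iTC200) in 30 mM MES pH 6.0, 10% glycerol, 2 mM 2-mercaptoethanol, 2% DMSO. Protein and peptide concentrations were set by HPLC amino acid analysis. 320–350 µM peptide ligand was injected in 2 µl steps into 23–33 µM protein until saturated. A buffer-only injection control was run, and titrations were repeated in two buffers of differing ionization enthalpy.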

[7] = target: T1, Structural capsid protein; experiment: Binding affinity to full length HIV1 NL4-3 dimeric capsid (1 to 231 residues) by isothermal titration calorimetry; procedure, shortened: as §1
[8] = Binding affinity to recombinant HIV1 NL4-3 capsid L211S mutant by isothermal titration calorimetry; parameters: species or system Human immunodeficiency virus 1; procedure, shortened: as §2
[9] = tested on: Human immunodeficiency virus 1; experiment: Selectivity ratio of Kd for recombinant HIV1 NL4-3 capsid N183A mutant to Kd for full length HIV1 capsid (1 to 231 residues)
Procedure, shortened: (§4)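 Ratio of ITC-derived KD for each mutant CA to KD for wild-type CA. Titrations were at 25 °C in 30 mM MES pH 6.0, 10% glycerol, 2 mM 2-mercaptoethanol, 2% DMSO. Peptide ligand (320–350 µM) was injected into 23–33 µM protein, with a buffer-only control.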

[10] = tested on: Human immunodeficiency virus 1; experiment: Selectivity ratio of Kd for recombinant HIV1 NL4-3 capsid L211S mutant to Kd for full length HIV1 capsid (1 to 231 residues); procedure, shortened: as §4
[11] = target: T1, Structural capsid protein; experiment: Binding affinity to HIV1 NL4-3 capsid at 25 degC by isothermal titration calorimetry; procedure, shortened: as §3
[12] = Binding affinity to recombinant HIV1 NL4-3 capsid E187A mutant by isothermal titration calorimetry; parameters: species or system Human immunodeficiency virus 1; procedure, shortened: as §2
[13] = tested on: Human immunodeficiency virus 1; experiment: Selectivity ratio of Kd for recombinant HIV1 NL4-3 capsid L211A mutant to Kd for full length HIV1 capsid (1 to 231 residues); procedure, shortened: as §4
[14] = Binding affinity to recombinant HIV1 NL4-3 capsid Y169A mutant by isothermal titration calorimetry; parameters: species or system Human immunodeficiency virus 1; procedure, shortened: as §2
[15] = tested on: Human immunodeficiency virus 1; experiment: Selectivity ratio of Kd for recombinant HIV1 NL4-3 capsid Y169A mutant to Kd for full length HIV1 capsid (1 to 231 residues); procedure, shortened: as §4
[16] = tested on: Human immunodeficiency virus 1; experiment: Selectivity ratio of Kd for recombinant HIV1 NL4-3 capsid E187A mutant to Kd for full length HIV1 capsid (1 to 231 residues); procedure, shortened: as §4
[17] = target: T1, Structural capsid protein; experiment: Binding affinity to HIV1 NL4-3 capsid C-terminal domain (146 to 231 residues) by isothermal titration calorimetry; procedure, shortened: as §3
[18] = Binding affinity to recombinant HIV1 NL4-3 capsid L211A mutant by isothermal titration calorimetry; parameters: species or system Human immunodeficiency virus 1; procedure, shortened: as §2

Compound | IC50 [1] [µM] | IC50 [2] [µM] | viability at 48 h, 10 µM [3] [%] | other results
CS(=O)(=O)c1ccc(Nc2nc(-c3ccncc3)nc3ccccc23)cc1 | > 100 | > 10 | 97 | –
CCOC(=O)Cc1ccc(Nc2nc(-c3cccnc3)nc3ccccc23)cc1 | > 100 | > 10 | 98 | –
CCOC(=O)c1ccc(Nc2nc(-c3ccncc3)nc3ccccc23)cc1 | 8 | > 10 | 96 | Kd [4]: 0.038 µM; Kd [5]: 0.89 µM; Kd [6]: 0.14 µM; Kd [7]: 0.14 µM; Kd [8]: 1.9 µM; Selectivity ratio [9]: 7; Selectivity ratio [10]: 14
CCOC(=O)c1cccc(Nc2nc(-c3cccnc3)nc3ccccc23)c1 | 68 | 5 | 83 | –
C[S+]([O-])c1ccc(Nc2nc(-c3ccncc3)nc3ccccc23)cc1 (stereo not drawn) | > 100 | > 10 | 98 | –
CCOC(=O)c1ccc(Nc2nc(-c3cccnc3C)nc3ccccc23)cc1 | 14 | > 10 | 100 | –
NS(=O)(=O)c1ccc(Nc2nc(-c3cccnc3)nc3ccccc23)cc1 | 80 | > 10 | 98 | –
O=C(O)c1ccc(-c2nc(-c3ccccc3)c(-c3ccccc3)[nH]2)cc1 | – | – | – | Kd [11]: 85 µM
O=C(NCCF)c1ccc(Nc2nc(-c3cccnc3)nc3ccccc23)cc1 | 3 | > 10 | 90 | –
CC(O)c1ccc(Nc2nc(-c3cccnc3)nc3ccccc23)cc1 (stereo not drawn) | > 100 | > 10 | 98 | –
CCNS(=O)(=O)c1ccc(Nc2nc(-c3cccnc3)nc3ccccc23)cc1 | > 100 | > 10 | 97 | –
NC(=O)c1ccc(Nc2nc(-c3ccncc3)nc3ccccc23)cc1 | > 100 | > 10 | 97 | –
O=C(NCCO)c1ccc(Nc2nc(-c3cccnc3)nc3ccccc23)cc1 | > 100 | > 10 | 100 | –
CCOC(=O)c1cccc(Nc2nc(-c3ccncc3)nc3ccccc23)c1 | 21 | 5.3 | 96 | –
CON(C)C(=O)c1ccc(Nc2nc(-c3cccnc3)nc3ccccc23)cc1 | 37 | > 10 | 97 | –
O=C(O)c1ccc(Nc2nc(-c3ccncc3)nc3ccccc23)cc1 | > 100 | > 10 | 98 | –
CSc1ccc(Nc2nc(-c3ccncc3)nc3ccccc23)cc1 | – | 10 | 95 | –
CONC(=O)c1ccc(Nc2nc(-c3cccnc3)nc3ccccc23)cc1 | 63 | > 10 | 99 | –
O=C(c1ccc(Nc2nc(-c3cccnc3)nc3ccccc23)cc1)C(F)(F)F | > 100 | – | 62 | –
CC[C@H](C)[C@H](N)C(=O)N[C@H](C(=O)N[C@@H](Cc1ccccc1)C(=O)N[C@@H](CCC(=O)O)C(=O)N[C@@H](CC(=O)O)C(=O)N[C@@H](CC(C)C)C(=O)N[C@@H](CC(C)C)C(=O)N[C@@H](CC(=O)O)C(=O)N[C@@H](Cc1ccc(O)cc1)C(=O)N[C@@H](Cc1ccc(O)cc1)C(=O)NCC(=O)N1CCC[C@H]1C(N)=O)[C@@H](C)O (H-ITFEDLLDYYGP-NH2) | – | – | – | Kd [12]: 5 µM; Selectivity ratio [13]: 4; Kd [5]: 53 µM; Kd [14]: 13 µM; Kd [6]: 4 µM; Selectivity ratio [15]: 3; Selectivity ratio [16]: 1; Kd [17]: 3 µM; Kd [8]: 84 µM; Selectivity ratio [9]: 13; Kd [18]: 15 µM; Selectivity ratio [10]: 21
CC(=O)c1cccc(Nc2nc(-c3cccnc3)nc3ccccc23)c1 | 30 | 8 | 89 | –
CC(=O)c1ccc(Nc2nc(-c3cccnc3)nc3ccccc23)cc1 | 14 | 8 | 93 | –
CCNC(=O)c1ccc(Nc2nc(-c3cccnc3)nc3ccccc23)cc1 | > 100 | > 10 | 97 | –
CCOC(=O)c1ccccc1Nc1nc(-c2ccncc2)nc2ccccc12 | 37 | > 10 | 97 | –
CCOC(=O)c1ccc(Nc2nc(-c3cccnc3)nc3ccccc23)cc1 | 47 | 4.7 | 84 | –
OC(c1ccc(Nc2nc(-c3cccnc3)nc3ccccc23)cc1)C(F)(F)F (stereo not drawn) | > 100 | 10 | 87 | –
N#Cc1ccc(Nc2nc(-c3ccncc3)nc3ccccc23)cc1 | 4 | > 10 | 96 | –
CC(=O)c1ccc(Nc2nc(-c3ccncc3)nc3ccccc23)cc1 | 9 | 4.6 | 96 | –
OC(c1ccc(Nc2nc(-c3cccnc3)nc3ccccc23)cc1)(C(F)(F)F)C(F)(F)F | > 100 | – | 46 | –
